Test results taken from ChEMBL document CHEMBL1131143, “Predictive models for GABAA/benzodiazepine receptor subtypes: studies of quantitative structure-activity relationships for imidazobenzodiazepines at five recombinant GABAA/benzodiazepine receptor subtypes [alphaxbeta3gamma2 (x = 1-3, 5, and 6)] via comparative molecular field analysis” (J Med Chem, 1998).

Legend:
Format in all cases: protein-complex assay
[1] = biological target: GABA-A receptor; alpha-6/beta-3/gamma-2 (Homo sapiens, UniProt P18507+P28472+Q16445); assay: Binding affinity against Gamma-aminobutyric acid A receptor alpha-6-beta-3-gamma-2
Method in brief: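 Cells scraped into PBS, spun at 3000g, resuspended in 10 mM KH₂PO₄/100 mM KCl pH 7.4. Nonspecific binding with 10⁻⁵ M diazepam; 1 h to equilibrium at 4 °C; filtration, ice-cold buffer wash, scintillation counting.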

[2] = biological target: T1, GABA-A receptor; alpha-5/beta-3/gamma-2 (Homo sapiens, UniProt P18507+P28472+P31644); assay: Binding affinity for Gamma-aminobutyric acid A receptor alpha-5-beta-3-gamma-2
T1 sequence (P18507 whole entry): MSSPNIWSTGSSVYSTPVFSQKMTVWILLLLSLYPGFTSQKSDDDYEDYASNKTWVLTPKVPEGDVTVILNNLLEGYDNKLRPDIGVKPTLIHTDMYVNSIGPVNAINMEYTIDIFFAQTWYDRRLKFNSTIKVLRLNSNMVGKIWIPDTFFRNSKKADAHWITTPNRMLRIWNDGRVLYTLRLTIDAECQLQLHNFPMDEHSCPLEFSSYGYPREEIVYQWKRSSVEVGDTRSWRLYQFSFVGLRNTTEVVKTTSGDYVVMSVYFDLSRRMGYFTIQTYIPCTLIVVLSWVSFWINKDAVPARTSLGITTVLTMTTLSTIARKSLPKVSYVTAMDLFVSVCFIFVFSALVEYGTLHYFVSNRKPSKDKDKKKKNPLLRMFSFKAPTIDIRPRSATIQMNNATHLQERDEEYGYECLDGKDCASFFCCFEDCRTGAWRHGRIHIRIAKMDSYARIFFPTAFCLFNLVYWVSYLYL
T1 sequence (P28472 whole entry): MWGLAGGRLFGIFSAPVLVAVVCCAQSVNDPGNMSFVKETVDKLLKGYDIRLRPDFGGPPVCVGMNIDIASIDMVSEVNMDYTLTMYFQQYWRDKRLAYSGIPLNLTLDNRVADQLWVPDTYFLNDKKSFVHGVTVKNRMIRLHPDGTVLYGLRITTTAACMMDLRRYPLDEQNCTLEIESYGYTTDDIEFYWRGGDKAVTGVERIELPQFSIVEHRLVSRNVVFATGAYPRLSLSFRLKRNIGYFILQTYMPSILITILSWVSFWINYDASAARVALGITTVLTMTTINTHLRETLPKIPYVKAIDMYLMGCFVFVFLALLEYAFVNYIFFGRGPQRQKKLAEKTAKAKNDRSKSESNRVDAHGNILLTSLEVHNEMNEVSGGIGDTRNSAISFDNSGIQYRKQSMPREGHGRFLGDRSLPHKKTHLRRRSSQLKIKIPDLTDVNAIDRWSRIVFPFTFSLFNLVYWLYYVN
T1 sequence (P31644 whole entry): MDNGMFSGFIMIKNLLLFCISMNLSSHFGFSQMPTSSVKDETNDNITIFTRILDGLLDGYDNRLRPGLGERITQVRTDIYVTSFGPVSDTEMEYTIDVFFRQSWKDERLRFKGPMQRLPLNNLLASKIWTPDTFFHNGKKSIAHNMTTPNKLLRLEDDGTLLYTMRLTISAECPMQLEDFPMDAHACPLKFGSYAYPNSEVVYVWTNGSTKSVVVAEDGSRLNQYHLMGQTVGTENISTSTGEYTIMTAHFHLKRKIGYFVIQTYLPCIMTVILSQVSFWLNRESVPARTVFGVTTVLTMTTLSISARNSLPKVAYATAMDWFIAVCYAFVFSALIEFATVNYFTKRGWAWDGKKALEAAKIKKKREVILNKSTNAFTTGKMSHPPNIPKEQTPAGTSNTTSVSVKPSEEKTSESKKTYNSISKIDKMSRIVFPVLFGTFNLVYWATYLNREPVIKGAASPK

[3] = biological target: T2, GABA-A receptor; alpha-1/beta-3/gamma-2 (Homo sapiens, UniProt P14867+P18507+P28472); assay: Binding affinity against alpha-1-beta-3-gamma-2 GABAA/BzR receptor subtype.
T2 sequence (P14867 whole entry): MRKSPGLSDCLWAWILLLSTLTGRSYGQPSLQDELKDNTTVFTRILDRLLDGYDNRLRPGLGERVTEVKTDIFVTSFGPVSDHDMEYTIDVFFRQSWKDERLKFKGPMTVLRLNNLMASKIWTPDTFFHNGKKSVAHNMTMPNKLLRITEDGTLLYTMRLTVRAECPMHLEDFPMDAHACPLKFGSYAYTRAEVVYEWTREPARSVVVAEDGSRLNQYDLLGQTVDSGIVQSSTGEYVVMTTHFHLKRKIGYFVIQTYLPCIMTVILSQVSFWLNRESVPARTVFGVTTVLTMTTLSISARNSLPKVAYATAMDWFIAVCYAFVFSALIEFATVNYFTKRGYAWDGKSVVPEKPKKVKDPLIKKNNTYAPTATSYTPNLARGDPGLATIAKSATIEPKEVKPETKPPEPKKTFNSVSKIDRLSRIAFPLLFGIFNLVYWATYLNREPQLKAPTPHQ
T2 sequence (P18507 whole entry): T1 sequence (P18507 whole entry)
T2 sequence (P28472 whole entry): T1 sequence (P28472 whole entry)

[4] = biological target: GABA-A receptor; alpha-1/beta-3/gamma-2 (Homo sapiens) (UniProt P14867+P18507+P28472); assay: It is the ratio of Ki value for alpha-1-beta-3-gamma-2 to that of alpha-5-beta-3-gamma-2
[5] = biological target: T3, GABA-A receptor; alpha-3/beta-3/gamma-2 (Homo sapiens, UniProt P18507+P28472+P34903); assay: Binding affinity against alpha-3-beta-3-gamma-2 GABAA/BzR receptor subtype.
T3 sequence (P18507 whole entry): T1 sequence (P18507 whole entry)
T3 sequence (P28472 whole entry): T1 sequence (P28472 whole entry)
T3 sequence (P34903 whole entry): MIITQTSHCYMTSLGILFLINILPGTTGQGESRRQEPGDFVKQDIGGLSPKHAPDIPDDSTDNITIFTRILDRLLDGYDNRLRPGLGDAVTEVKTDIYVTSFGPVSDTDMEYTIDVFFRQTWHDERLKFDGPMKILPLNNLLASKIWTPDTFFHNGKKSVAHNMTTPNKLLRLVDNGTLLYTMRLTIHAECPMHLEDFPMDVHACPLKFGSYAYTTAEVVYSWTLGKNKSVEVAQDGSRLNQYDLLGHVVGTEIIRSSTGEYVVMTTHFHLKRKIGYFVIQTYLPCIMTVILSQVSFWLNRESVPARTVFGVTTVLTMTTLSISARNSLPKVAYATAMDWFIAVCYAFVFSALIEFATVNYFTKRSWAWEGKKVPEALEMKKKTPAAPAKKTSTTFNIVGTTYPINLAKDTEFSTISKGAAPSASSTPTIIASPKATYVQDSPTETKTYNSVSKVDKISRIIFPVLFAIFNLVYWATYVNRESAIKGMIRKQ

[6] = biological target: T4, GABA-A receptor; alpha-2/beta-3/gamma-2 (Homo sapiens, UniProt P18507+P28472+P47869); assay: Binding affinity tested against alpha-2-beta-3-gamma-2 GABAA/BzR receptor subtype.
T4 sequence (P18507 whole entry): T1 sequence (P18507 whole entry)
T4 sequence (P28472 whole entry): T1 sequence (P28472 whole entry)
T4 sequence (P47869 whole entry): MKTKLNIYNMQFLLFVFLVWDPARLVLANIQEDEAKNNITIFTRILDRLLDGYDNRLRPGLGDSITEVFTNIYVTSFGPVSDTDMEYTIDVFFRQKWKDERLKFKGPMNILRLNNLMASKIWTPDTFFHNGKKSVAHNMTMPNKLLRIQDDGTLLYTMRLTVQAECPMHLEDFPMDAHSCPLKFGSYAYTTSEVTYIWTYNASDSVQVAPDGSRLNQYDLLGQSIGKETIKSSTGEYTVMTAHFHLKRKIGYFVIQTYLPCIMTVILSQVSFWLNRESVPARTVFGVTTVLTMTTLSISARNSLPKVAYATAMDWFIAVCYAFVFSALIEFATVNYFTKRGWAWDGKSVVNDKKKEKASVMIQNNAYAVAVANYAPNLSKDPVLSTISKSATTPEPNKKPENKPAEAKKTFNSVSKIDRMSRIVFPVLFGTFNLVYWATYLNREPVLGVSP

Sequence of GABA-A receptor; alpha-6/beta-3/gamma-2 (Q16445 whole entry, one chain of several): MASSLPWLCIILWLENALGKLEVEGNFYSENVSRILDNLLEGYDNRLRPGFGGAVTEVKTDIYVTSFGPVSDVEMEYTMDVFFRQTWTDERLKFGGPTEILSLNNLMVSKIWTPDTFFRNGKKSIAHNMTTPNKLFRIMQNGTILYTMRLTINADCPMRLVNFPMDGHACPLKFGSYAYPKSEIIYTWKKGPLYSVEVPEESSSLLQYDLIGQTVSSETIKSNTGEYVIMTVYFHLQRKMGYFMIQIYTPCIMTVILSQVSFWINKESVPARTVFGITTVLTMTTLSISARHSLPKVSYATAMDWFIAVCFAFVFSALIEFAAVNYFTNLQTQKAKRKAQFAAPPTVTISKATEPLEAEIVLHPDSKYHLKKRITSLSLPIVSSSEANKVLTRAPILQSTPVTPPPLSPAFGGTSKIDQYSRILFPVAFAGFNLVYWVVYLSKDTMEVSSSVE

Structure (SMILES)	Ki [1] [nM]	Ki [2] [nM]	Ki [3] [nM]	Ratio [4]	Ki [5] [nM]	Ki [6] [nM]
CN1Cc2c(C(=O)OCC3CC3)ncn2-c2ccc(Cl)cc2C1=O	168	9.8	16.4	1.7	42.5	48.2
CN1Cc2c(C(=O)OC(C)(C)C)ncn2-c2ccc(Br)cc2C1=O	9.4	0.47	11.4	24.3	9.2	10.7
COCc1ncn2c1CN(C)C(=O)c1cc(Cl)ccc1-2	> 300	38.8	> 300	> 7.7	> 300	> 300
CN1Cc2c(CCl)ncn2-c2ccc(Cl)cc2C1=O	> 300	28.5	> 300	> 10.5	> 300	> 300
CCOC(=O)c1ncn2c1[C@@H]1CCCN1C(=O)c1cc(C#C[Si](C)(C)C)ccc1-2	340	4	200	50	79	124
CCOCc1ncn2c1CN(C)C(=O)c1cc(Cl)ccc1-2	> 300	82.7	> 300	> 3.6	> 300	> 300
CCOC(=O)c1ncn2c1[C@@H]1CCN1C(=O)c1cc(C#C[Si](C)(C)C)ccc1-2	180	2.6	83	32	48	60
CCOC(=O)c1ncn2c1[C@@H]1CCN1C(=O)c1cc(Br)ccc1-2	31	0.3	17	56	6.7	13
CN1Cc2c(C(=O)OC(C)(C)C)ncn2-c2ccc(I)cc2C1=O	4.6	0.38	9.7	25.5	10.9	11.2
C#Cc1ccc2c(c1)C(=O)N1CC[C@H]1c1c(-c3nc(C(C)C)no3)ncn1-2	267	8.5	156	18	122	88
CCCCC(=O)c1ncn2c1CN(C)C(=O)c1cc(Cl)ccc1-2	2930	166	1580	9.6	2740	2860
CCOC(=O)c1ncn2c1[C@@H]1CCCN1C(=O)c1cc(OC)ccc1-2	83.2	0.45	48.5	108	27.5	27.4
CC#Cc1ccc2c(c1)C(=O)N(C)Cc1c(C(=O)OCC)ncn1-2	> 100	1.68	10.1	6	16.5	22.2
CCOC(=O)c1ncn2c1CN(C)C(=O)c1cc(C#N)ccc1-2	> 1000	6	10	1.67	19	45
C#Cc1ccc2c(c1)C(=O)N1CCC[C@@H]1c1c(C(=O)OCC)ncn1-2	61	7.2	283	39	102	318
C#Cc1ccc2c(c1)C(=O)N1CCC[C@H]1c1c(C(=O)OCC)ncn1-2	126	1.3	59	45	27	44
CC(=O)c1ncn2c1CN(C)C(=O)c1cc(Cl)ccc1-2	29500	2610	17500	6.7	22100	33800
CCCCCc1ncn2c1CN(C)C(=O)c1cc(Cl)ccc1-2	960	369	2050	5.6	2910	2900
CCc1ncn2c1CN(C)C(=O)c1cc(Cl)ccc1-2	3650	182	408	2.2	1130	1530
